# Compound activity from PubChem.
# T cruzi growth-1 = T. cruzi intracellular proliferation inhibitors, primary screen, cell-based, beta-gal Tulahuen parasites, NIH3T3 host, luminescence; T. cruzi beta-gal in NIH3T3, GalScreen luminescence, 90 h; inhibition, % at 8.34 µM; hit rate 5.9% among 77,000;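 active = mean inhibition above about 93%, with at least 55% of replicates each passing it, limit read from the data, passing the limit was not always enough; inconclusive = only one of those two conditions holds; inactive = neither condition holds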
# IDH1 mut inh = inhibitors of IDH1 R132H reductase, primary screen, biochemical, plate reader, single point; diaphorase/resazurin fluorescence, 60 min; inhibition, % at 10 µM; hit rate 0.18% among 70,000; in the data active = inhibition above about 34%; inconclusive = no clear call, values can overlap the other calls; inactive = below about 11%;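 note: 0% = DMSO and 100% = no enzyme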
# GASC1 inh = inhibitors of GASC-1 (KDM4C) histone demethylase, primary screen, biochemical, single concentration HTS; hit rate 0.15% among 96,000; GST-KDM4C 2-372, H3K9me3 peptide, LANCE TR-FRET; Lysine-specific demethylase 4C (Homo sapiens), Q9H3R0; inhibition, % at 12.5 µM;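 active = mean replicate inhibition above about 25%, with at least 55% of replicates also reaching it, limit read from the data, passing the limit was not always enough; inconclusive = only one of those two conditions met; inactive = neither condition met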
# Target sequence (Q9H3R0 2-372 limits assumed): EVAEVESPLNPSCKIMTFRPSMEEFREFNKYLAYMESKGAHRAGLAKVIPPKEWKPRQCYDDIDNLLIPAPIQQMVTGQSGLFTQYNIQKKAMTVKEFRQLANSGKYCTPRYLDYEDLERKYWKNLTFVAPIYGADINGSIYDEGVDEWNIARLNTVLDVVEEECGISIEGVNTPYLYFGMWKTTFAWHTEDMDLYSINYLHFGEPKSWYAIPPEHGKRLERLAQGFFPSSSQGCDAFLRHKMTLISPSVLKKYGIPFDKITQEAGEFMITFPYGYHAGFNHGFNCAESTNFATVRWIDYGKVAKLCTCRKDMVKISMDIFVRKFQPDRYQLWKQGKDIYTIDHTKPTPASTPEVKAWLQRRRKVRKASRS
#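 material = GST-tagged GASC-1 (JMJD2C) catalytic fragment, aa 2-372 | amount = enzyme final amount 10 nM | medium = HEPES buffer, pH 7.5, plus ascorbate | also added = H3K9me3 peptide substrate, Fe(II), 2-oxoglutarate | dosing = single dose | times = 30 min demethylation and 1 h detection at room temperature | detection = LANCE TR-FRET | read-out basis = Fall in 671/618 emission ratio as inhibition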
# T cruzi growth-2 = T. cruzi intracellular proliferation inhibitors, confirmation, cell-based, NIH3T3 host, beta-gal parasite, luminescence, cherry-pick. inhibition, % at 8.35 µM. T. cruzi beta-gal in NIH3T3, GalScreen luminescence, 90 h. hit rate 72% among 5,600. shares compounds with T cruzi growth-1;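 active = mean replicate inhibition above about 95% and at least 55% of replicates individually reaching it, limit read from the data; inconclusive = only one of the two criteria is met; inactive = neither criterion is met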
# T cruzi growth-3 = inhibitors of intracellular T. cruzi replication, confirmation, NIH3T3 host cells, beta-gal parasites, cherry-pick, set 2; hit rate 21% among 5,600; inhibition, % at 2.09 µM; T. cruzi beta-gal in NIH3T3, GalScreen luminescence, 90 h; shares compounds with T cruzi growth-1;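 active = mean inhibition above about 95%, with at least 55% of replicates also reaching it, limit read from the data; inconclusive = meets just one of the two conditions; inactive = meets neither condition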;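 note: plate controls were neutral control median for no effect and positive control median for full effect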
# 3T3 cytotox = cytotoxicity in mouse NIH/3T3 fibroblasts, confirmation, cytotoxicity control for T. cruzi proliferation inhibitor project, cell-based, cherry-pick, single point. shares compounds with T cruzi growth-1. NIH/3T3 viability, CellTiter-Glo ATP luminescence, 90 h. cytotoxicity (signal decrease), % at 8.35 µM. hit rate 14% among 5,600;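 active = mean signal decrease across replicates above about 35% based on untreated-well scatter, with enough replicates individually passing, limit read from the data; inconclusive = no rule stated though some were filed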;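 note: 0% = median of neutral control wells and 100% = median of positive control wells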
# 3T3 cytotox 2 = NIH/3T3 fibroblast cytotoxicity, confirmation, cytotoxicity control, cell-based, cherry-pick, single point, set 2; AID 651744, 2012; shares compounds with T cruzi growth-1; hit rate 56% among 5,600; NIH/3T3 viability, CellTiter-Glo ATP luminescence, 90 h; inhibition, % at 24.9 µM;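 active = mean loss of cell viability signal at or above a set limit, and enough replicates individually reaching it; inconclusive = meets only the mean limit or only the replicate share; inactive = meets neither condition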;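 note: 0% = median of neutral control wells and 100% = median of positive control wells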
# * hit, by the source's call; ? = inconclusive; · = no result shown. The entries come from a sample that favours hits as a whole.
SMILES,T cruzi growth-1,IDH1 mut inh,GASC1 inh,T cruzi growth-2,T cruzi growth-3,3T3 cytotox,3T3 cytotox 2
C[C@@H]1CCCCO[C@@H](CN(C)Cc2ccc(Cl)c(Cl)c2)[C@H](C)CN([C@H](C)CO)C(=O)c2cc(N(C)C)ccc2O1,99*,0,0,106*,79,-1,103*
COc1ccc(C#Cc2ccc([C@@H]3[C@@H](CO)N4CCCCN(C(=O)Nc5ccccc5)C[C@@H]34)cc2)cc1,111*,·,-2,83,93,31,102*
COc1ccc(S(=O)(=O)Nc2ccc3c(c2)C(=O)N([C@H](C)CO)C[C@@H](C)[C@H](CN(C)S(=O)(=O)c2ccc(OC)cc2)OCCCC[C@@H](C)O3)cc1,?,-1,-3,102*,63,18,12
COc1ccccc1CNC(=O)C[C@H]1C[C@H]2c3cc(NC(=O)Nc4ccccc4F)ccc3O[C@H]2[C@H](CO)O1,17,0,3,·,·,·,·
O=C(c1cccc(F)c1)N1CC[C@@H]2[C@H]1c1cc(-c3ccccc3F)ccc1N[C@@H]2CO,90,·,-1,·,·,·,·
C[C@@H]1CN([C@H](C)CO)S(=O)(=O)c2ccc(-c3ccc(C(=O)N(C)C)cc3)cc2O[C@H]1CN(C)C(=O)C1CCCCC1,80,2,4,·,·,·,·
N#CCCN(CCC#N)C(=O)c1ccccc1Oc1ccccc1,·,0,·,·,·,·,·
CCOc1c(OC)cc(Cl)cc1C1NC(=O)NC(C)=C1C(=O)Nc1ccccc1C(=O)OC (stereo not given),·,0,·,·,·,·,·
C[C@@H]1CN([C@@H](C)CO)S(=O)(=O)c2ccc(-c3ccncc3)cc2O[C@@H]1CN(C)C(=O)CC1CC1,85,7,2,·,·,·,·
C[C@H](CO)N1C[C@H](C)[C@@H](CN(C)Cc2ccc(-c3ccccc3)cc2)Oc2ccc(NS(C)(=O)=O)cc2CC1=O,118*,-4,2,112*,?,26,105*
CCN(CC)C(=O)c1cc(-c2ccc(Cl)c(Cl)c2)on1,·,0,·,·,·,·,·
COc1cc(NC(=O)COc2ccc(Br)cc2)ccc1NC(=O)c1ccco1,·,0,·,·,·,·,·
NC(=O)COc1ccc(Br)cc1C1C2=C(CCCC2=O)NC2=C1C(=O)CCC2,·,-1,·,·,·,·,·
Cc1cccc(-c2ccc([C@@H]3[C@@H](CO)N4CCCCN(C(=O)c5cccnc5)C[C@H]34)cc2)c1,?,·,1,56,-12,11,30*
O=C(O)C(Cc1ccccc1)N1C(=O)C2C3C=CC(C3)C2C1=O (stereo not given),·,0,·,·,·,·,·
C[C@H](CO)N1C[C@H](C)[C@@H](CN(C)S(=O)(=O)c2ccc(Cl)cc2)OCc2cnnn2CCCC1=O,7,-2,1,·,·,·,·
C[C@@H]1CN([C@@H](C)CO)C(=O)c2cccc(NC(=O)Nc3ccc(C(F)(F)F)cc3)c2O[C@H]1CN(C)S(=O)(=O)c1ccccc1,71,3,-2,·,·,·,·
C[C@@H]1CCCCO[C@H](CN(C)Cc2ccc(C(F)(F)F)cc2)[C@@H](C)CN([C@@H](C)CO)C(=O)c2cc(NS(=O)(=O)c3cccs3)ccc2O1,112*,1,7,92,112*,1,106*
CO[C@H]1CN(C)C(=O)c2cc(NC(=O)C3CC3)ccc2OC[C@@H](C)N(C(=O)CN(C)C)C[C@H]1C,17,0,2,·,·,·,·
O=C(c1ccccc1)c1cc(Cl)ccc1NS(=O)(=O)c1ccccc1[N+](=O)[O-],·,0,·,·,·,·,·
COc1cc2nc(SCC(N)=O)n3nc(CCn4c(C)nc5ccccc54)nc3c2cc1OC,·,1,·,·,·,·,·
Cc1ccc2nc(-c3ccccn3)cc(C(=O)Nc3sc4c(c3C(N)=O)CCc3ccccc3-4)c2c1,·,0,·,·,·,·,·
O=S(=O)(c1ccccc1)N1CCCCN2[C@H](CO)[C@@H](c3ccc(C#Cc4cccnc4)cc3)[C@H]2C1,?,·,·,110*,62,25,79*
CCCC#Cc1ccc2c(c1)O[C@H](CN(C)C(=O)C1CCCCC1)[C@H](C)CN([C@@H](C)CO)S2(=O)=O,68,·,2,·,·,·,·
COc1ccc(S(=O)(=O)N(C)CC(=O)Nc2cccc(C(F)(F)F)c2)cc1,·,-1,·,·,·,·,·
SMILES,T cruzi growth-1,IDH1 mut inh,GASC1 inh,T cruzi growth-2,T cruzi growth-3,3T3 cytotox,3T3 cytotox 2
Cc1ccc(-c2ccc3c(c2)O[C@H](CN(C)Cc2cccnc2)[C@@H](C)CN([C@H](C)CO)S3(=O)=O)cc1,119*,4,0,99*,112*,80*,92*
COC(=O)c1ccc(C(=O)OC)c(NC(=O)CSc2nc(C)cc(C)n2)c1,·,0,·,·,·,·,·
COC(=O)c1c(NC(=S)Nc2cc3oc4ccccc4c3cc2OC)sc2c1CCCC2,·,0,·,·,·,·,·
C[C@@H]1CN([C@H](C)CO)S(=O)(=O)c2ccc(-c3ccc(F)cc3)cc2O[C@@H]1CN(C)C(=O)C1CCCCC1,108*,·,-1,103*,92,28,102*
CC1CC(=O)[C@]2(C)CC[C@]3(C)C(C(=O)C(O)C4[C@@]5(C)CC[C@H](O)C(C)(C(=O)O)C5CC[C@]43C)C2C1C (stereo not given in full),·,0,·,·,·,·,·
C/C=C/c1ccc([C@@H]2[C@@H](CO)N3CCCCN(S(=O)(=O)c4cccs4)C[C@H]23)cc1,75,·,-1,·,·,·,·
COC(=O)c1ccc(NC(=O)CSc2nc3ccccc3c(=O)n2-c2ccc(Cl)cc2)cc1,·,0,·,·,·,·,·
O=C(NCCCN1CCCC1=O)c1cc(-c2ccccc2)nc2ccccc12,·,0,·,·,·,·,·
C[C@H]1CN([C@@H](C)CO)C(=O)c2cc(NC(=O)C3CCCCC3)ccc2O[C@@H]1CN(C)Cc1ccc(C(F)(F)F)cc1,92*,0,0,92,38,-3,22
C[C@H]1CN([C@@H](C)CO)S(=O)(=O)c2ccc(C#CCN(C)C)cc2O[C@H]1CN(C)Cc1cccnc1,86,7,2,·,·,·,·
COc1ccc(C#Cc2ccc([C@H]3[C@H]4CN(C(=O)Nc5ccccc5F)CCCCN4[C@H]3CO)cc2)cc1,120*,·,-3,106*,60,29,33*
O=C(CSc1nc(-c2ccccc2)cc(-c2ccccc2)n1)Nc1cccc([N+](=O)[O-])c1,·,0,·,·,·,·,·
